The record followed here is ChEMBL document CHEMBL3400116, “Synthesis and activities towards resistant cancer cells of sulfone and sulfoxide griseofulvin derivatives” (Bioorg Med Chem Lett, 2015).

In general, inhibition refers to the drop in the measured response relative to a control, in per cent. One may read the IC50 as the midpoint of a concentration-inhibition curve.

Some results are limits rather than exact numbers.

Assay [1] concerns HCC1937. In words: Antiproliferative activity against exponentially growing adherent human HCC1937 cells assessed as inhibition of cell proliferation at 10 uM after 48 hrs by luminescence detection based ATPlite assay. The following applies: HCC1937, 48 h. A general note: Cellular ATP, detected with luciferase, serves as a proxy for viable cell number.
In assay [2] the test system is HCC1937. In words: Antiproliferative activity against exponentially growing adherent human HCC1937 cells assessed as inhibition of cell proliferation after 48 hrs by luminescence detection based ATPlite assay. The following applies: HCC1937, 48 h.
Assay [3] is described as follows: Antiproliferative activity against exponentially growing adherent human SCC114 cells assessed as inhibition of cell proliferation after 72 hrs by luminescence detection based ATPlite assay. It counts as functional. The following applies: SCC114, 72 h. A digest of the protocol:
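SCC-114 cells seeded at 10^3 cells/well in 96-well plates and left to grow exponentially as adherent cultures. After 72 h exposure at 37 °C in 5% CO2, viability was read by ATPlite luminescence of ATP from viable cells. IC50 came from nonlinear regression with a sigmoidal dose-response and variable Hill slope.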

In the case of `COc1cc(OC)c2c(c1Cl)O[C@]1(C2=O)C(SCCN(C)C)=CC(=O)C[C@H]1C`, in the assay with HCC1937 [1], the inhibition at 10 µM came to 0%. Also, the IC50 was more than 10000 nM in the assay on HCC1937 [2] and 1450 nM in assay [3].

As for `COc1cc(OC)c2c(c1Cl)O[C@]1(C2=O)C(S(=O)(=O)Cc2ccccc2)=CC(=O)C[C@H]1C`, the IC50 in the assay with HCC1937 [2] was determined as 1400 nM; in assay [3], 400 nM.

Turning to `COc1cc(OC)c2c(c1Cl)O[C@]1(C2=O)C(S(=O)(=O)CCN(C)C)=CC(=O)C[C@H]1C`, the IC50 with HCC1937 [2] was determined as 5900 nM; in assay [3], 2800 nM.

Consider `COc1cc(OC)c2c(c1Cl)O[C@]1(C2=O)C(S(=O)(=O)c2ccccc2)=CC(=O)C[C@H]1C`, for which the IC50 with HCC1937 [2] was 1600 nM; in assay [3], 1000 nM.

Consider `COc1cc(OC)c2c(c1Cl)O[C@]1(C2=O)C(S(C)(=O)=O)=CC(=O)C[C@H]1C`, for which the inhibition at 10 µM with HCC1937 [1] worked out at 40%. Moreover, the IC50 in the assay on HCC1937 [2] was more than 10000 nM; in assay [3], 1900 nM.

`COc1cc(OC)c2c(c1Cl)O[C@@]1(C=C([S+]([O-])Cc3ccccc3)C(=O)C[C@H]1C)C2=O` (some centres undefined): the IC50 in assay [3] is 20 nM.

Turning to `COc1cc(OC)c2c(c1Cl)O[C@@]1(C=C([S+]([O-])c3ccccc3)C(=O)C[C@H]1C)C2=O` (some centres undefined), the IC50 in the assay on HCC1937 [2] came out at 400 nM; in assay [3], 250 nM.

As to `COc1cc(OC)c2c(c1Cl)O[C@@]1(C=C(S(=O)(=O)Cc3ccccc3)C(=O)C[C@H]1C)C2=O`, the IC50 with HCC1937 [2] was 900 nM.

Regarding `COc1cc(OC)c2c(c1Cl)O[C@@]1(C=C(S(=O)(=O)c3ccccc3)C(=O)C[C@H]1C)C2=O`, the IC50 was 700 nM in the assay on HCC1937 [2] and 400 nM in assay [3].

On to `COc1cc(OC)c2c(c1Cl)O[C@]1(C2=O)C(SCc2ccccc2)=CC(=O)C[C@H]1C`, for which, in the assay with HCC1937 [2], the IC50 is more than 10000 nM.

As to `COc1cc(OC)c2c(c1Cl)O[C@]1(C2=O)C(OCc2ccccc2)=CC(=O)C[C@H]1C`, the inhibition at 10 µM with HCC1937 [1] was 0%. The results for the IC50 (in the assay on HCC1937 [2]; in assay [3]) were more than 10000 nM and 980 nM, respectively.

For the molecule `COC1=CC(=O)C[C@@H](C)[C@]12Oc1c(Cl)c(OC)cc(OC)c1C2=O` [GRISEOFULVIN], the inhibition at 10 µM with HCC1937 [1] is 0%. In addition, the IC50 in the assay with HCC1937 [2] is more than 10000 nM; in assay [3], 6400 nM.

For `CC(=O)O[C@H]1C(=O)[C@@]2(C)[C@H]([C@H](OC(=O)c3ccccc3)[C@]3(O)C[C@H](OC(=O)[C@H](O)[C@@H](NC(=O)c4ccccc4)c4ccccc4)C(C)=C1C3(C)C)[C@]1(OC(C)=O)CO[C@@H]1C[C@@H]2O` [PACLITAXEL], the inhibition at 10 µM with HCC1937 [1] was 0%. The IC50 in the assay on HCC1937 [2] is more than 10000 nM; in assay [3], 0.3 nM.

For the molecule `C/C(=C\c1csc(C)n1)[C@@H]1C[C@@H]2O[C@]2(C)CCC[C@H](C)[C@H](O)[C@@H](C)C(=O)C(C)(C)[C@@H](O)CC(=O)O1` [PATUPILONE], the inhibition at 10 µM with HCC1937 [1] stood at 0%. For the same molecule, the IC50 is more than 10000 nM in the assay with HCC1937 [2] and 0.17 nM in assay [3].

Consider `CCC1=C[C@@H]2CN(C1)Cc1c([nH]c3ccccc13)[C@@](C(=O)OC)(c1cc3c(cc1OC)N(C)[C@H]1[C@@](O)(C(=O)OC)[C@H](OC(C)=O)[C@]4(CC)C=CCN5CC[C@]31[C@@H]54)C2` [VINORELBINE], for which the inhibition at 10 µM in the assay with HCC1937 [1] was 0%. Moreover, the results for the IC50 (with HCC1937 [2]; in assay [3]) were more than 10000 nM and 0.07 nM, respectively.
